Measurements reported in ChEMBL document CHEMBL4706614, “Design, synthesis and biological evaluation of novel naphthoquinone-4-aminobenzensulfonamide/carboxamide derivatives as proteasome inhibitors” (Eur J Med Chem, 2021).
Active and inactive are the calls of the source. The calls are words filed in the database; no cut-off is given here. Residues, ends and D or L forms follow the SMILES beside them. *: point of attachment. Cbz = O=C(OCc1ccccc1)*

What was measured:
MCF7 [1] = experiment: Antiproliferative activity against human MCF7 cells assessed as cell viability after 48 hrs MTT assay; assay type: functional, cell-based; conditions: MCF7, 48 h
Method in brief: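 MTT:medium (1:9) added 4 h at 37°C, formazan dissolved in DMSO, absorbance 570 nm. DMSO solvent control; triplicate; IC50 = concentration inhibiting 50% of viability.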

[2] = target: T1, Proteasome component C5 (Homo sapiens) (UniProt P20618); experiment: Inhibition of caspase-like activity 20S proteasome beta subunit 1 of human MCF7 cells using fluorogenic substrate Z-LLE-AMC at 10 uM after 1 hr by fluorescence analysis relative to control; assay type: cell-based
T1 sequence (whole entry): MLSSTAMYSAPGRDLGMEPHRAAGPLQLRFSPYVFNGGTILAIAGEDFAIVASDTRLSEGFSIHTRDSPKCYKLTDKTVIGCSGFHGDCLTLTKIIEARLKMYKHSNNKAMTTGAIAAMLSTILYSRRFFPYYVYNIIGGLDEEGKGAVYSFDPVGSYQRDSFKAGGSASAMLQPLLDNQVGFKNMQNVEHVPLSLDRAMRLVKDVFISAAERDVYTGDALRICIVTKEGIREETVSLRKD
Method in brief: (§1)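 Screen at 10 µM: MCF-7 lysates (sucrose/HEPES/MgCl2/EDTA buffer, 1 mM DTT) preincubated 10 min in 225 mM Tris pH 7.8, 7.5 mM MgOAc, 7.5 mM MgCl2, 45 mM KCl, 1 mM DTT; compound 1 h at 37 °C, then substrate 1 h at 37 °C; AMC release ex 360/em 460 nm versus DMSO; MG-132 positive control.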

[3] = target: Proteasome Macropain subunit (Homo sapiens) (UniProt P49721); experiment: Inhibition of trypsin-like activity 20S proteasome beta subunit 2 of human MCF7 cells using fluorogenic substrate Boc-LRR-AMC at 10 uM after 1 hr by fluorescence analysis relative to control; assay type: cell-based; method in brief: as §1
[4] = target: T2, Proteasome Macropain subunit MB1 (Homo sapiens) (UniProt P28074); experiment: Inhibition of chymotrypsin-like activity 20S proteasome beta subunit 5 of human MCF7 cells using fluorogenic substrate Suc-LLVY-AMC at 10 uM after 1 hr by fluorescence analysis relative to control; assay type: cell-based; method in brief: as §1
T2 sequence (whole entry): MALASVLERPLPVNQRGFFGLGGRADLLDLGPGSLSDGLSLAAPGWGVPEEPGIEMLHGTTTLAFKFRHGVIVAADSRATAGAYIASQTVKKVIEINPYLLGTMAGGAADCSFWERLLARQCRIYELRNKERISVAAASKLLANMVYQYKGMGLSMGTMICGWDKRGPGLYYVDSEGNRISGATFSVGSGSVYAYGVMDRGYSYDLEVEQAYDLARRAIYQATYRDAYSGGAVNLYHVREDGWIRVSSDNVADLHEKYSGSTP

MCF7 [5] = experiment: Effect on 20S proteasome beta subunit 5 expression in human MCF7 cells at IC50 after 12 hrs by Western blot analysis; assay type: functional, cell-based
[6] = target: T3, Proteasome Macropain subunit MB1 (Homo sapiens, UniProt P28074); experiment: Inhibition of chymotrypsin-like activity 20S proteasome beta subunit 5 of human MCF7 cells using fluorogenic substrate Suc-LLVY-AMC after 1 hr by fluorescence analysis; assay type: cell-based
T3 sequence (P28074 whole entry): T2 sequence (whole entry)
Method in brief: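 For IC50, intact MCF-7 cells treated 12 h with compounds, then lysed (sucrose/HEPES/MgCl2/EDTA, 1 mM DTT); extracts in Tris pH 7.8/MgOAc/MgCl2/KCl/DTT mix with substrate 1 h at 37 °C; AMC fluorescence ex 360/em 460 nm, normalized to BCA total protein; DMSO solvent and MG-132 positive controls.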

MCF7 [7] = experiment: Increase in K48-linked polyubiquitinated protein expression in human MCF7 cells at IC50 after 12 hrs by Western blot analysis; assay type: functional, cell-based

Sequence of Proteasome Macropain subunit (Homo sapiens) (P49721 whole entry): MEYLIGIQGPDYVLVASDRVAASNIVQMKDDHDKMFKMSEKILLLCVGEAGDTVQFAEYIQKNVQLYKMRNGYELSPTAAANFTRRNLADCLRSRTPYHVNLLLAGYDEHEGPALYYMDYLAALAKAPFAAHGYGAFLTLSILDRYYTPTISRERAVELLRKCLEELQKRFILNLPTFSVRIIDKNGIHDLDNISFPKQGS

SMILES | IC50 (MCF7 [1]) | inhibition [2] | inhibition [3] | inhibition [4] | Activity (MCF7 [5]) | IC50 [6] | Activity (MCF7 [7])
Cc1ccc(NS(=O)(=O)c2ccc(NC3=C(Cl)C(=O)c4ccccc4C3=O)cc2)nc1 | 1.79 µM | inactive | 11.6% | 10.1% | – | – | –
O=C1C(Cl)=C(Nc2ccc(S(=O)(=O)Nc3ccc(Cl)cn3)cc2)C(=O)c2ccccc21 | 4.43 µM | 28.9% | 35% | 42.3% | inactive | 9.9 µM | Active
Cc1ccnc(NS(=O)(=O)c2ccc(NC3=C(Cl)C(=O)c4ccccc4C3=O)cc2)c1 | 2.11 µM | 3.35% | 7.26% | 11.7% | – | – | –
O=C1C(Cl)=C(Nc2ccc(S(=O)(=O)Nc3ccccn3)cc2)C(=O)c2ccccc21 | 1.96 µM | 18.8% | 29.6% | 36.8% | inactive | 12.5 µM | Active
O=C(Nc1ccccc1)c1ccc(NC2=C(Cl)C(=O)c3ccccc3C2=O)cc1 | 15.4 µM | 10.7% | 3.19% | 4.03% | – | – | –
Cc1cccnc1NS(=O)(=O)c1ccc(NC2=C(Cl)C(=O)c3ccccc3C2=O)cc1 | 1.91 µM | 9.01% | 13% | 14.8% | – | – | –
CC(C)C[C@@H](C=O)NC(=O)[C@H](CC(C)C)NC(=O)[C@H](CC(C)C)NC(=O)OCc1ccccc1 (Cbz-Leu-Leu-Leu-aldehyde) | – | 18.4% | 51.4% | 38.2% | – | – | –
O=C(Nc1cccc(Cl)c1)c1ccc(NC2=C(Cl)C(=O)c3ccccc3C2=O)cc1 | 16.6 µM | 11.7% | 27.6% | 21.6% | – | – | –
O=C(Nc1ccc(Cl)cc1)c1ccc(NC2=C(Cl)C(=O)c3ccccc3C2=O)cc1 | 4.52 µM | inactive | 1.55% | 15.8% | – | – | –
CCc1ccccc1NS(=O)(=O)c1ccc(NC2=C(Cl)C(=O)c3ccccc3C2=O)cc1 | 2.43 µM | 13.9% | 21.1% | 17.4% | – | – | –
O=C1C(Cl)=C(Nc2ccc(S(=O)(=O)Nc3ccccc3[N+](=O)[O-])cc2)C(=O)c2ccccc21 | 3.99 µM | 14.2% | 21.3% | 17.3% | – | – | –
O=C(Nc1nccs1)c1ccc(NC2=C(Cl)C(=O)c3ccccc3C2=O)cc1 | 3.84 µM | 3.59% | inactive | 19.6% | – | – | –
COc1cccc2c1C(=O)c1c(O)c3c(c(O)c1C2=O)C[C@@](O)(C(=O)CO)C[C@@H]3O[C@H]1C[C@H](N)[C@H](O)[C@H](C)O1 [DOXORUBICIN] | 0.93 µM | – | – | – | – | – | –
O=C1C(Cl)=C(Nc2ccc(S(=O)(=O)Nc3cccc([N+](=O)[O-])c3)cc2)C(=O)c2ccccc21 | 2.17 µM | 7.44% | 19.4% | 23.5% | – | – | –
Cc1csc(NS(=O)(=O)c2ccc(NC3=C(Cl)C(=O)c4ccccc4C3=O)cc2)n1 | 4.23 µM | 15.4% | 21% | 24.8% | – | – | –
COc1cc(NS(=O)(=O)c2ccc(NC3=C(Cl)C(=O)c4ccccc4C3=O)cc2)cc(OC)c1 | 2.2 µM | 12% | 22.7% | 20% | – | – | –
O=C(Nc1cccc2ccccc12)c1ccc(NC2=C(Cl)C(=O)c3ccccc3C2=O)cc1 | 4.8 µM | 16.7% | 4.41% | 16.9% | – | – | –
O=C1C(Cl)=C(Nc2ccc(S(=O)(=O)Nc3cccnc3Cl)cc2)C(=O)c2ccccc21 | 4.65 µM | 11.2% | 22.1% | 22.4% | – | – | –

SMILES | IC50 (MCF7 [1]) | inhibition [2] | inhibition [3] | inhibition [4] | Activity (MCF7 [5]) | IC50 [6] | Activity (MCF7 [7])
Cc1csc(NC(=O)c2ccc(NC3=C(Cl)C(=O)c4ccccc4C3=O)cc2)n1 | 2.44 µM | 7.76% | 7.11% | 22.3% | – | – | –
Cc1cccc(NC(=O)c2ccc(NC3=C(Cl)C(=O)c4ccccc4C3=O)cc2)c1 | 14.4 µM | 15.1% | 3.39% | 14.6% | – | – | –
Cc1ccc(NC(=O)c2ccc(NC3=C(Cl)C(=O)c4ccccc4C3=O)cc2)nc1 | 4.16 µM | 7.42% | inactive | 22% | – | – | –
O=C(Nc1ccncc1)c1ccc(NC2=C(Cl)C(=O)c3ccccc3C2=O)cc1 | 20.8 µM | 7.87% | 2.43% | 8.96% | – | – | –
CC(C)c1ccccc1NS(=O)(=O)c1ccc(NC2=C(Cl)C(=O)c3ccccc3C2=O)cc1 | 5.38 µM | 11.5% | 17.1% | 20% | – | – | –
O=C(Nc1ccc(Cl)cn1)c1ccc(NC2=C(Cl)C(=O)c3ccccc3C2=O)cc1 | 6.19 µM | 8.55% | inactive | 19.4% | – | – | –
O=C1C(Cl)=C(Nc2ccc(S(=O)(=O)N3CCOCC3)cc2)C(=O)c2ccccc21 | 1.84 µM | 16.2% | 2.76% | 10.8% | – | – | –
Cc1ccnc(NC(=O)c2ccc(NC3=C(Cl)C(=O)c4ccccc4C3=O)cc2)c1 | 1.72 µM | 8.37% | inactive | 16.6% | – | – | –
O=C1C(Cl)=C(Nc2ccc(S(=O)(=O)Nc3ccccc3Cl)cc2)C(=O)c2ccccc21 | 2.56 µM | 1.21% | 6.29% | 3.25% | – | – | –
O=C(Nc1cccnc1)c1ccc(NC2=C(Cl)C(=O)c3ccccc3C2=O)cc1 | 6.04 µM | 1.2% | inactive | 16.3% | – | – | –
O=C1C(Cl)=C(Nc2ccc(S(=O)(=O)Nc3ccc(Br)cc3)cc2)C(=O)c2ccccc21 | 3.37 µM | 10% | 23.8% | 22.2% | – | – | –
Cc1cccnc1NC(=O)c1ccc(NC2=C(Cl)C(=O)c3ccccc3C2=O)cc1 | 4.32 µM | 9.52% | inactive | 11.4% | – | – | –
Cc1cc(NC(=O)c2ccc(NC3=C(Cl)C(=O)c4ccccc4C3=O)cc2)no1 | 10.2 µM | 8.36% | 6.55% | 18.9% | – | – | –
CC(C)c1ccccc1NC(=O)c1ccc(NC2=C(Cl)C(=O)c3ccccc3C2=O)cc1 | 2.61 µM | 9.94% | inactive | 17.2% | – | – | –
O=C1C(Cl)=C(Nc2ccc(S(=O)(=O)Nc3cccc4ccccc34)cc2)C(=O)c2ccccc21 | 3.32 µM | 15.4% | 21.2% | 18.4% | – | – | –
O=C(Nc1ccc([N+](=O)[O-])cc1)c1ccc(NC2=C(Cl)C(=O)c3ccccc3C2=O)cc1 | 16.1 µM | 22.8% | 30.5% | 35.3% | – | 33.1 µM | –
O=C1C(Cl)=C(Nc2ccc(S(=O)(=O)Nc3cccc(Cl)c3)cc2)C(=O)c2ccccc21 | 2.1 µM | 14.2% | 24.5% | 28.8% | – | – | –
O=C1C(Cl)=C(Nc2ccc(S(=O)(=O)Nc3ccc([N+](=O)[O-])cc3)cc2)C(=O)c2ccccc21 | 2.84 µM | 14.1% | 22.7% | 26% | – | – | –
